# Measurements from ChEMBL document CHEMBL1926569, “Novel (E)-1-(4-methyl-2-(alkylamino)thiazol-5-yl)-3-arylprop-2-en-1-ones as potent antimicrobial agents” (2011).
# Columns and labels:
# [1] = test system: Staphylococcus aureus; experiment: Antibacterial activity against Staphylococcus aureus ATCC 6538 after 24 hrs by microdilution method; type: functional; settings: ATCC 6538, 24 h
# How it was run: (§1)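 Broth microdilution in 96-well plates. Bacterial suspensions were adjusted in sterile saline to 1.0 × 10⁵ CFU/ml, prepared daily and kept at 4 °C. Compound was added to LB broth with 1.0 × 10⁴ CFU per well and shaken at 160 rpm for 24 h at […] (so in the source). MIC is the lowest concentration with no visible growth under a binocular microscope. OD655 was also read. Duplicate, repeated three times.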
# [2] = test system: Bacillus cereus; experiment: Antibacterial activity against clinical isolate of Bacillus cereus after 24 hrs by microdilution method; type: functional; how it was run: as §1
# [3] = test system: Micrococcus flavus; experiment: Antibacterial activity against Micrococcus flavus ATCC 10240 after 24 hrs by microdilution method; type: functional; settings: ATCC 10240, 24 h; how it was run: as §1
# [4] = test system: Listeria monocytogenes; experiment: Antibacterial activity against Listeria monocytogenes NCTC 7973 after 24 hrs by microdilution method; type: functional; settings: NCTC 7973, 24 h; how it was run: as §1
# [5] = test system: Pseudomonas aeruginosa; experiment: Antibacterial activity against Pseudomonas aeruginosa ATCC 27853 after 24 hrs by microdilution method; type: functional; settings: ATCC 27853, 24 h; how it was run: as §1
# [6] = test system: Salmonella typhimurium; experiment: Antibacterial activity against Salmonella Typhimurium ATCC 13311 after 24 hrs by microdilution method; type: functional, Salmonella enterica subsp. enterica serovar Typhimurium; settings: Salmonella enterica, ATCC 13311, 24 h; how it was run: as §1
# [7] = test system: Escherichia coli; experiment: Antibacterial activity against Escherichia coli ATCC 35210 after 24 hrs by microdilution method; type: functional; settings: ATCC 35210, 24 h; how it was run: as §1
# [8] = test system: Enterococcus faecalis; experiment: Antibacterial activity against Enterococcus faecalis isolated from human after 24 hrs by microdilution method; type: functional; how it was run: as §1
# [9] = test system: Staphylococcus aureus; experiment: Antibacterial activity against Staphylococcus aureus ATCC 6538 incubated for 24 hrs followed by serial sub-cultivation for 24 hrs by microdilution method; type: functional; settings: ATCC 6538, 24 h
# How it was run: (§2)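 MBC: after the 24 h LB broth microdilution (1.0 × 10⁴ CFU per well, 160 rpm), wells were serially sub-cultured into fresh broth plates and incubated a further 24 h. MBC is the lowest concentration with no visible growth, taken as 99.5% killing of the original inoculum. Duplicate, repeated three times.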
# [10] = test system: Bacillus cereus; experiment: Antibacterial activity against clinical isolate of Bacillus cereus incubated for 24 hrs followed by serial sub-cultivation for 24 hrs by microdilution; type: functional; how it was run: as §2
# [11] = test system: Micrococcus flavus; experiment: Antibacterial activity against Micrococcus flavus ATCC 10240 incubated for 24 hrs followed by serial sub-cultivation for 24 hrs by microdilution; type: functional; settings: ATCC 10240, 24 h; how it was run: as §2
# [12] = test system: Listeria monocytogenes; experiment: Antibacterial activity against Listeria monocytogenes NCTC 7973 incubated for 24 hrs followed by serial sub-cultivation for 24 hrs by microdilution; type: functional; settings: NCTC 7973, 24 h; how it was run: as §2
# [13] = test system: Pseudomonas aeruginosa; experiment: Antibacterial activity against Pseudomonas aeruginosa ATCC 27853 incubated for 24 hrs followed by serial sub-cultivation for 24 hrs by microdilution; type: functional; settings: ATCC 27853, 24 h; how it was run: as §2
# [14] = test system: Salmonella typhimurium; experiment: Antibacterial activity against Salmonella Typhimurium ATCC 13311 incubated for 24 hrs followed by serial sub-cultivation for 24 hrs by microdilution; type: functional, Salmonella enterica subsp. enterica serovar Typhimurium; settings: Salmonella enterica, ATCC 13311, 24 h; how it was run: as §2
# [15] = test system: Escherichia coli; experiment: Antibacterial activity against Escherichia coli ATCC 35210 incubated for 24 hrs followed by serial sub-cultivation for 24 hrs by microdilution; type: functional; settings: ATCC 35210, 24 h; how it was run: as §2
# [16] = test system: Enterococcus faecalis; experiment: Antibacterial activity against Enterococcus faecalis isolated from human incubated for 24 hrs followed by serial sub-cultivation for 24 hrs by microdilution; type: functional; how it was run: as §2
# [17] = test system: Aspergillus ochraceus; experiment: Antifungal activity against Aspergillus ochraceus ATCC 12066 after 72 hrs by serial dilution technique; type: functional; settings: ATCC 12066, 72 h
# How it was run: (§3)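 Modified microdilution in 96-well plates. Fungi were kept on malt agar at 4 °C. Spores were washed off in sterile 0.85% saline with 0.1% Tween 80. Compounds were dissolved at 1 mg/ml in 5% DMSO with 0.1% Tween 80 and added to malt broth with inoculum. Plates were shaken at 160 rpm for 72 h at 28 °C. Duplicate, repeated three times.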
# [18] = test system: Aspergillus niger; experiment: Antifungal activity against Aspergillus niger ATCC 6275 after 72 hrs by serial dilution technique; type: functional; settings: ATCC 6275, 72 h; how it was run: as §3
# [19] = test system: Aspergillus flavus; experiment: Antifungal activity against Aspergillus flavus ATCC 9643 after 72 hrs by serial dilution technique; type: functional; settings: ATCC 9643, 72 h; how it was run: as §3
# [20] = test system: Talaromyces funiculosus; experiment: Antifungal activity against Penicillium funiculosum ATCC 36839 after 72 hrs by serial dilution technique; type: functional; settings: ATCC 36839, 72 h; how it was run: as §3
# [21] = test system: Penicillium ochrochloron; experiment: Antifungal activity against Penicillium ochrochloron ATCC 9112 after 72 hrs by serial dilution technique; type: functional; settings: ATCC 9112, 72 h; how it was run: as §3
# [22] = test system: Trichoderma viride; experiment: Antifungal activity against Trichoderma viride IAM 5061 after 72 hrs by serial dilution technique; type: functional; settings: IAM 5061, 72 h; how it was run: as §3
# [23] = test system: Candida albicans; experiment: Antifungal activity against Candida albicans isolated from human after 72 hrs by serial dilution technique; type: functional; how it was run: as §3
# [24] = test system: Aspergillus ochraceus; experiment: Antifungal activity against Aspergillus ochraceus ATCC 12066 incubated for 72 hrs followed by serial sub-cultivation for 72 hrs by serial dilution technique; type: functional; settings: ATCC 12066, 72 h
# How it was run: (§4)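 MFC: material from 72 h malt broth microdilution wells was serially sub-cultured into fresh broth plates and incubated a further 72 h at 28 °C. Fungicidal concentration is taken from growth after sub-culture. Duplicate, repeated three times.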
# [25] = test system: Aspergillus fumigatus; experiment: Antifungal activity against Aspergillus fumigatus isolated from human incubated for 72 hrs followed by serial sub-cultivation for 72 hrs by serial dilution technique; type: functional; how it was run: as §4
# [26] = test system: Aspergillus niger; experiment: Antifungal activity against Aspergillus niger ATCC 6275 incubated for 72 hrs followed by serial sub-cultivation for 72 hrs by serial dilution technique; type: functional; settings: ATCC 6275, 72 h; how it was run: as §4
# [27] = test system: Aspergillus flavus; experiment: Antifungal activity against Aspergillus flavus ATCC 9643 incubated for 72 hrs followed by serial sub-cultivation for 72 hrs by serial dilution technique; type: functional; settings: ATCC 9643, 72 h; how it was run: as §4
# [28] = test system: Talaromyces funiculosus; experiment: Antifungal activity against Penicillium funiculosum ATCC 36839 incubated for 72 hrs followed by serial sub-cultivation for 72 hrs by serial dilution technique; type: functional; settings: ATCC 36839, 72 h; how it was run: as §4
# [29] = test system: Penicillium ochrochloron; experiment: Antifungal activity against Penicillium ochrochloron ATCC 9112 incubated for 72 hrs followed by serial sub-cultivation for 72 hrs by serial dilution technique; type: functional; settings: ATCC 9112, 72 h; how it was run: as §4
# [30] = test system: Trichoderma viride; experiment: Antifungal activity against Trichoderma viride IAM 5061 incubated for 72 hrs followed by serial sub-cultivation for 72 hrs by serial dilution technique; type: functional; settings: IAM 5061, 72 h; how it was run: as §4
# [31] = test system: Candida albicans; experiment: Antifungal activity against Candida albicans isolated from human incubated for 72 hrs followed by serial sub-cultivation for 72 hrs by serial dilution technique; type: functional; how it was run: as §4
# [32] = test system: Pseudomonas aeruginosa; experiment: Ratio of ampicillin MIC to compound MIC for Pseudomonas aeruginosa ATCC 27853; type: functional
# [33] = test system: Aspergillus ochraceus; experiment: Ratio of bifonazole to compound for Aspergillus ochraceus ATCC 12066; type: functional
# [34] = test system: Aspergillus niger; experiment: Ratio of bifonazole to compound for Aspergillus niger ATCC 6275; type: functional
# [35] = test system: Talaromyces funiculosus; experiment: Ratio of bifonazole to compound for Penicillium funiculosum ATCC 36839; type: functional
# [36] = test system: Penicillium ochrochloron; experiment: Ratio of bifonazole to compound for Penicillium ochrochloron ATCC 9112; type: functional
# [37] = test system: Trichoderma viride; experiment: Ratio of bifonazole to compound for Trichoderma viride IAM 5061; type: functional
# [38] = test system: Candida albicans; experiment: Ratio of bifonazole to compound for Candida albicans isolated from human; type: functional
# [39] = test system: Aspergillus ochraceus; experiment: Ratio of ketoconazole to compound for Aspergillus ochraceus ATCC 12066; type: functional
# [40] = test system: Aspergillus fumigatus; experiment: Ratio of ketoconazole to compound for Aspergillus fumigatus isolated from human; type: functional
# [41] = test system: Penicillium ochrochloron; experiment: Ratio of ketoconazole to compound for Penicillium ochrochloron ATCC 9112; type: functional
# [42] = test system: Candida albicans; experiment: Ratio of ketoconazole to compound for Candida albicans isolated from human; type: functional
# [43] = test system: Aspergillus ochraceus; experiment: Antifungal activity against Aspergillus ochraceus after 72 hrs by serial dilution technique
smiles,measurement,setting,value
CNc1nc(C)c(C(=O)/C=C/c2cccc(C)c2)s1,MIC,[1],73.5 µM
same,MIC,[2],73.5 µM
same,MIC,[3],73.5 µM
same,MIC,[4],110 µM
same,MIC,[5],73.5 µM
same,MIC,[6],73.5 µM
same,MIC,[7],55.1 µM
same,MIC,[8],55.1 µM
same,MBC,[9],110 µM
same,MBC,[10],91.9 µM
same,MBC,[11],91.9 µM
same,MBC,[12],110 µM
same,MBC,[13],91.9 µM
same,MBC,[14],91.9 µM
same,MBC,[15],73.5 µM
same,MBC,[16],73.5 µM
same,MIC,[17],36.8 µM
same,MIC,[18],37.8 µM
same,MIC,[19],36.8 µM
same,MIC,[20],36.8 µM
same,MIC,[21],36.8 µM
same,MIC,[22],36.8 µM
same,MIC,[23],55.1 µM
same,MFC,[24],73.5 µM
same,MFC,[25],73.5 µM
same,MFC,[26],73.5 µM
same,MFC,[27],91.9 µM
same,MFC,[28],73.5 µM
same,MFC,[29],73.5 µM
same,MFC,[30],73.5 µM
same,MFC,[31],73.5 µM
same,Ratio,[32],10
same,Ratio,[33],10
same,Ratio,[34],10
same,Ratio,[35],10
same,Ratio,[36],10
same,Ratio,[37],10
same,Ratio,[38],10
same,Ratio,[39],10
same,Ratio,[40],10
same,Ratio,[41],10
same,Ratio,[42],10
same,MIC,[43],36.8 µM
CNc1nc(C)c(C(=O)/C=C/c2cccc(Cl)c2Cl)s1,MIC,[1],61.2 µM
same,MIC,[2],45.9 µM
same,MIC,[3],30.6 µM
same,MIC,[4],91.7 µM
same,MIC,[5],61.2 µM
same,MIC,[6],61.2 µM
same,MIC,[7],45.9 µM
same,MIC,[8],76.5 µM
same,MBC,[9],91.7 µM
same,MBC,[10],61.2 µM
same,MBC,[11],91.7 µM
same,MBC,[12],91.7 µM
same,MBC,[13],91.7 µM
same,MBC,[14],76.5 µM
same,MBC,[15],61.2 µM
same,MBC,[16],76.5 µM
same,MIC,[17],30.6 µM
same,MIC,[18],30.6 µM
same,MIC,[19],30.6 µM
same,MIC,[20],30.6 µM
same,MIC,[21],30.6 µM
same,MIC,[22],30.6 µM
same,MIC,[23],45.9 µM
same,MFC,[24],61.2 µM
same,MFC,[25],61.2 µM
same,MFC,[26],61.2 µM
same,MFC,[27],76.5 µM
same,MFC,[28],61.2 µM
same,MFC,[29],61.2 µM
same,MFC,[30],61.2 µM
same,MFC,[31],61.2 µM
same,Ratio,[32],10
same,Ratio,[33],10
same,Ratio,[34],10
same,Ratio,[35],10
same,Ratio,[36],10
same,Ratio,[37],10
same,Ratio,[38],10
same,Ratio,[39],10
same,Ratio,[40],10
same,Ratio,[41],10
same,Ratio,[42],10
same,MIC,[43],30.6 µM
